Measured values reported in ChEMBL document CHEMBL3286272, “Synthesis, biological, and biophysical studies of DAG-indololactones designed as selective activators of RasGRP” (Bioorg Med Chem, 2014).
Activity calls are given as the source filed them. The calls are words filed in the database; no cut-off is given here.

What was measured:
[1] = target: T1, Ras guanyl-releasing protein 3 (Homo sapiens) (UniProt Q8IV61); assay: Activation of RasGRP3 in human Ramos cells assessed as ERK1/2 phosphorylation at 10000 nM after 30 mins by Western blot analysis; type: cell-based
T1 sequence (whole entry): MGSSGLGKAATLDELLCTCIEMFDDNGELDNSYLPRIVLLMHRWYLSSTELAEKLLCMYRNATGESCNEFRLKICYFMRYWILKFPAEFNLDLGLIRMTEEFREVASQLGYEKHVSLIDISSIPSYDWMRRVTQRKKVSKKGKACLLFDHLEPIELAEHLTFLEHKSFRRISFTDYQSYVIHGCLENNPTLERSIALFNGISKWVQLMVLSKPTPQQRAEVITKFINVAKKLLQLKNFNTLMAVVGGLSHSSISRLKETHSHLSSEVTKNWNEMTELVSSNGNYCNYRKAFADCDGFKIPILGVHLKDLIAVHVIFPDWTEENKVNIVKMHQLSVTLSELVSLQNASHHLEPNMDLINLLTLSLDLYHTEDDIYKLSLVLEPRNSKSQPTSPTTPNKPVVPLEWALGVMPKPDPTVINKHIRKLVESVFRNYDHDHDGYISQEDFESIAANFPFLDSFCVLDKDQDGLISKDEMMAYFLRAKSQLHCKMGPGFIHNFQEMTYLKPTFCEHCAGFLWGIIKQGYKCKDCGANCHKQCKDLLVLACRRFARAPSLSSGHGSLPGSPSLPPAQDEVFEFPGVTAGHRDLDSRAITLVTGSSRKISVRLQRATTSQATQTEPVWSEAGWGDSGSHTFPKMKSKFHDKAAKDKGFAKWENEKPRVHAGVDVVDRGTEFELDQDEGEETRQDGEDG
Method in brief: (§1)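 Ramos cells in RPMI-1640 with 10% FBS and 1% L-glutamine, plated at 300,000 cells/ml, were exposed after 24 h to 0.01, 0.1, 1 and 10 μM compound for 30 min. Lysates were made in PBS with 0.5% Triton X-100 and sonicated. 7.5 μg protein was run on 10% Tris-glycine gels, blotted to nitrocellulose, probed overnight with phospho-specific primary antibodies and detected by ECL.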

[2] = organism: Homo sapiens; assay: Selectivity ratio of Ki for recombinant human PKC-alpha to Ki for recombinant human GFP-tagged RasGRP3
[3] = target: T1, Ras guanyl-releasing protein 3 (Homo sapiens); assay: Activation of RasGRP3 (unknown origin) overexpressed in HEK293 cells assessed as ERK1/2 phosphorylation at 0.1 to 30 uM after 30 mins by Western blot analysis; type: cell-based
[4] = target: Protein kinase C delta type (Homo sapiens) (UniProt Q05655); assay: Activation of PKC-delta in HEK293 cells overexpressing RasGRP3 assessed as protein phosphorylation at S299 at 0.1 to 30 uM after 30 mins by Western blot analysis; type: cell-based
Sequence of Protein kinase C delta type (Homo sapiens) (Q05655 whole entry, looked up, the tested form may be a part): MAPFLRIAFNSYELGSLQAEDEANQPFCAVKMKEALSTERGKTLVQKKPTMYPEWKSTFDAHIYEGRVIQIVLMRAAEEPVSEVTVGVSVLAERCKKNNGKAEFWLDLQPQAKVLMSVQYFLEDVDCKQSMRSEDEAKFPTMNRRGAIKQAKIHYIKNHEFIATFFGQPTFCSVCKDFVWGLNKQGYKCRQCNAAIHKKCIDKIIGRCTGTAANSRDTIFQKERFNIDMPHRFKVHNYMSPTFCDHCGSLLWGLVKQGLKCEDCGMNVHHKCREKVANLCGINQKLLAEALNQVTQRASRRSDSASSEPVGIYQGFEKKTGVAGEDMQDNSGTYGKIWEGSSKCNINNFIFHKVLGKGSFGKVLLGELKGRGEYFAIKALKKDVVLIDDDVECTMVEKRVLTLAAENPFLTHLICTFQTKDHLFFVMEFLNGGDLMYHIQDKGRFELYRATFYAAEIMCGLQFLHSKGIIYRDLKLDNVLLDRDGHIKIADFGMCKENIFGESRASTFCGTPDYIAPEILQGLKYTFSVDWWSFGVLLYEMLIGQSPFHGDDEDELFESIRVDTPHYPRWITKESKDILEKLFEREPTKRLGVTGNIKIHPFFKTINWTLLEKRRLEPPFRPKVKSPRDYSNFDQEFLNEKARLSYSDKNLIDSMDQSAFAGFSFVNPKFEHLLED

[5] = target: T2, Protein kinase C epsilon type (Homo sapiens) (UniProt Q02156); assay: Binding affinity to recombinant human YFP-tagged PKC-epsilon expressed in human LNCAP cells assessed as induction of protein translocation from plasma membrane to internal membrane at 10000 nM after 2 to 10 mins by confocal microscopic analysis; type: cell-based
T2 sequence (whole entry): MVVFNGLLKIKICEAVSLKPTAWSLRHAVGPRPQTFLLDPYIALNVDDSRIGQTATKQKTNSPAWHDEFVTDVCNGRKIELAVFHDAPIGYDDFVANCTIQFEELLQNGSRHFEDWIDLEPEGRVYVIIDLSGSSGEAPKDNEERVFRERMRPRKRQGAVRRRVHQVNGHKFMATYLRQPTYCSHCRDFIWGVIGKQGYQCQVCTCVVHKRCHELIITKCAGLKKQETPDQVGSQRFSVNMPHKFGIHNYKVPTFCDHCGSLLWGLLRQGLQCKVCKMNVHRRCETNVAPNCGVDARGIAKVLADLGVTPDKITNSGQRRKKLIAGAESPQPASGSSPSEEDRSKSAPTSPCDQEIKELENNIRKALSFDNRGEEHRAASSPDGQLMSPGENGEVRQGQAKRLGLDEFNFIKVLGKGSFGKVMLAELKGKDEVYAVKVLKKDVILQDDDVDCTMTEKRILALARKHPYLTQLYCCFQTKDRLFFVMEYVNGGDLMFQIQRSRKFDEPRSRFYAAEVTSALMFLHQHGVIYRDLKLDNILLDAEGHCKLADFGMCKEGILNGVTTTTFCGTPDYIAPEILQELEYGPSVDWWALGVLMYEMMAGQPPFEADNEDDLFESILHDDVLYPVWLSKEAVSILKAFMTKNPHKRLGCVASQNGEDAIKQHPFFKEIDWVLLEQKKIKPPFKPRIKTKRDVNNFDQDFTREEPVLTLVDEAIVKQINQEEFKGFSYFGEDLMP
Method in brief: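 LNCaP cells were transiently transfected with human YFP-PKCε and imaged live by confocal microscopy 24 h later every 30 s for 30 min after 10 μM ligand. Membrane/cytoplasm intensity ratio from 4 μm2 regions was normalized to time 0. n = 3–6.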

[6] = target: Protein kinase C delta type (Homo sapiens) (UniProt Q05655); assay: Activation of PKC-delta in human Ramos cells assessed as protein phosphorylation at S299 at 10000 nM after 30 mins by Western blot analysis; type: cell-based; method in brief: as §1
[7] = organism: Homo sapiens; assay: Selectivity ratio of Ki for recombinant human PKC-alpha to Ki for recombinant RasGRP1 C1 domain (unknown origin)
[8] = target: Protein kinase C delta type (Homo sapiens) (UniProt Q05655); assay: Activation of PKC-delta in HEK293 cells assessed as protein phosphorylation at S299 at 0.1 to 30 uM after 30 mins by Western blot analysis; type: cell-based
[9] = target: Protein kinase C (PKC) (Homo sapiens) (UniProt O94806+P41743+P17252+P05129+Q05655+P05771+Q05513+Q02156+P24723+Q15139+Q04759); assay: Activation of PKC in human Ramos cells assessed as PKD1 phosphorylation at S744/S748 at 10000 nM after 30 mins by Western blot analysis; type: cell-based; method in brief: as §1
[10] = target: Protein kinase C alpha type (Homo sapiens, UniProt P17252); assay: Binding affinity to recombinant human GFP-tagged PKC-alpha expressed in CHOK1 cells assessed as induction of protein translocation from plasma membrane to internal membrane at 10000 nM after 5 to 15 mins by confocal microscopic analysis; type: cell-based; conditions: CHO-K1
Method in brief: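 CHO-K1 cells were transiently transfected with human GFP-PKCα and imaged live by confocal microscopy 24 h later (488 nm excitation, 500–530 nm emission) every 30 s for 30 min after 10 μM ligand. Membrane/cytoplasm intensity ratio from 4 μm2 regions was normalized to time 0. n = 3–6.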

[11] = target: T3, Protein kinase C epsilon type (Homo sapiens, UniProt Q02156); assay: Displacement of [3H]PDBu from recombinant human PKC-epsilon after 5 mins by scintillation counting analysis in presence of phosphatidylserine
T3 sequence (Q02156 whole entry): T2 sequence (whole entry)
Method in brief: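 [3H]PDBu binding competition with 100 μg/ml phosphatidylserine present; PKCα and RasGRP1-C1 assayed at 37°C for stability. Values are mean ± SEM of triplicate independent experiments.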

Row | Structure (SMILES) | Activity [1] | Ratio Ki [2] | Activity [3] | Activity [4] | Activity [5] | Activity [6] | Ratio Ki [7] | Activity [8] | Activity [9] | Activity [10] | Ki [11] [nM]
1 | CCCC(CCC)C(=O)OCC1(CO)C/C(=C\c2cccc3ccn(C)c23)C(=O)O1 (centres undefined) | Active | 10 | Active | Active | Active | Active | 19 | Active | Active | Active | 11.7
2 | CCCC(CCC)C(=O)OCC1(CO)C/C(=C\c2cn(C)c3ccccc23)C(=O)O1 (centres undefined) | Active | 49 |  | Active | Active | Active | 65 | Active | Active | Active | 21.1
3 | CCCC(CCC)C(=O)OCC1(CO)C/C(=C\c2cccc3c2ccn3C)C(=O)O1 (centres undefined) | Active | 11 | Active | Active | Active | Active | 10 | Active | Active | Active | 14.6
4 | CCCC(CCC)C(=O)OCC1(CO)C/C(=C\c2ccc3ccn(C)c3c2)C(=O)O1 (centres undefined) | Active | 6 | Active | Active | Active | Active | 9 | Active | Active | Active | 8.08
5 | CCCC(CCC)C(=O)OCC1(CO)C/C(=C\c2ccc3c(ccn3C)c2)C(=O)O1 (centres undefined) | Active | 24 | Active | Active | Active | Active | 24 | Active | Active | Active | 2.17
